Measured values of several laboratories.
pIC50: −log10 of the molar value.
Cell line: PC-9
Effect on: cell growth or viability
Time: 72 h

O=C(Nc1cccc(-c2cn(Cc3ccc(Br)cc3)nn2)c1)Nc1ccccc1Br
viability (CCK-8; 50 µM): 92.6%

CCCCn1cnc2ccc(-c3ccc4sc(NC(=O)Nc5ccc(F)cc5)nc4c3)cc2c1=O
pIC50 (MTT): 5.21

COc1ccc(N(Cc2csc(-c3ccc(C)cc3)n2)C(=O)CCCCCC(=O)NO)cc1
pIC50 (MTT): 6.34

O=C(Nc1ccc(F)cc1)Nc1nc2cc(-c3ccc4ncn(CC(=O)N5CCOCC5)c(=O)c4c3)ccc2s1
pIC50 (MTT): < 4.70

COc1ccc(N(Cc2nc(-c3ccc(F)cc3)cs2)C(=O)CCCCCC(=O)NO)cc1
pIC50 (MTT): 6.14

O=C(NCc1cn(Cc2ccc(Cl)cc2)nn1)Nc1ccccc1Br
viability (CCK-8; 20 µM): 94.5%

CCCn1cnc2ccc(-c3ccc4sc(NC(=O)Nc5ccc(F)cc5)nc4c3)cc2c1=O
pIC50 (MTT): 5.82

COc1ccc(NC(=O)Nc2ccc(-c3cn(Cc4ccc(C)cc4)nn3)cc2)cc1
viability (CCK-8; 50 µM): 96%

O=C(Nc1cccc(-c2cn(Cc3ccc(Cl)cc3)nn2)c1)Nc1ccccc1Br
viability (CCK-8; 50 µM): 107%

COc1ccc(NC(=O)NCc2cn(Cc3ccc(C)cc3)nn2)cc1
viability (CCK-8; 20 µM): 105%

COc1ccc(NC(=O)Nc2nc3cc(-c4ccc5ncn(Cc6ccccc6)c(=O)c5c4)ccc3s2)cc1
pIC50 (MTT): < 4.70

COc1ccc(NC(=O)Nc2ccc(-c3cn(Cc4ccc(Br)cc4)nn3)cc2)cc1
viability (CCK-8; 20 µM): 93%

CCCCNC(=O)Nc1nc2cc(-c3ccc4ncn(Cc5ccccc5)c(=O)c4c3)ccc2s1
pIC50 (MTT): < 4.70

Cc1ccccc1Cn1cc(-c2cccc(NC(=O)Nc3ccc(F)cc3)c2)nn1
viability (CCK-8; 20 µM): 88.9%

O=C(Nc1ccc(Cl)cc1)Nc1cccc(-c2cn(Cc3ccc(Cl)cc3)nn2)c1
viability (CCK-8; 20 µM): 95.4%

COc1ccc(NC(=O)NCc2cn(Cc3ccc(Br)cc3)nn2)cc1
viability (CCK-8; 20 µM): 100%

O=C(Nc1ccc(Cl)cc1)Nc1ccc(-c2cn(Cc3ccc(Br)cc3)nn2)cc1
viability (CCK-8; 50 µM): 80.4%

COc1ccc(C(=O)Nc2nc3cc(-c4ccc5ncn(Cc6ccccc6)c(=O)c5c4)ccc3s2)cc1
pIC50 (MTT): < 4.70

COc1ccc(NC(=O)Nc2ccc(-c3cn(Cc4ccc(Cl)cc4)nn3)cc2)cc1
viability (CCK-8; 20 µM): 91%

O=C(NCc1cn(Cc2ccc(Cl)cc2)nn1)Nc1ccc(Cl)cc1
viability (CCK-8; 20 µM): 83.2%
